In the library only some 3% were active in any assay of this set; here they are far more common.
ROMK mod = modulators of human ROMK potassium channel | P48048 | Tet-inducible ROMK, thallium flux fluorescence; actives lie on both sides | B-score at 10 µM | actives 2% (n = 130,000) | AID 1918;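 active = signal ratio slope over the read window, or its plate-corrected B-score, at least 3 SD from the plate mean, either direction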;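 also: B-score of the F/F0 ratio slope over 7 to 12 s after thallium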
Target sequence (P48048 whole entry, looked up): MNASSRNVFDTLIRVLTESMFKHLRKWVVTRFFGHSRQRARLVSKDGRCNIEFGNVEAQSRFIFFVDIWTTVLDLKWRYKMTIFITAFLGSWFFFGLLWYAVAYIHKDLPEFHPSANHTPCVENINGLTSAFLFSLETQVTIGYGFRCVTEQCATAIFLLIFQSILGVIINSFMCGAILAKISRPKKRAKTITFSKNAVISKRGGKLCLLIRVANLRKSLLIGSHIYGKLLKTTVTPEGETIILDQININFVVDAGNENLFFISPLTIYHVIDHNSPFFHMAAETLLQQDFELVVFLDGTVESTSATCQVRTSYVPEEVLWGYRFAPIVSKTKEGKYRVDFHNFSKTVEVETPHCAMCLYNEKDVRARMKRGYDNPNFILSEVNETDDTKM
PKD1 kinase inh = inhibitors of human PKD1 kinase; Q15139; PKD1 kinase fluorescence polarization assay; inhibition, % (no concentration beside the values); actives 0.056% (n = 200,000); AID 797; in the data active = inhibition above about 50%
Cl transport mod = modulates chloride dependent transport by human KCC2 | B-score of Tl+ flux slope (higher = more flux/activation; lower = inhibition) at 10 µM | Q9H2X9 | AID 1456 | actives 2.2% (n = 190,000) | KCC2 cells, thallium flux FluoZin-2 fluorescence;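 active = thallium flux slope and its plate-corrected score both differing from the plate sample mean at a set confidence after two filtering rounds, in either direction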;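 also: slope of fluorescence scaled to starting intensity during 10 to 20 s after thallium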
Rad51 HR inh = Rad51 (human) homologous recombination inhibition. Q06609. hRad51 DNA strand exchange, fluorescence dequenching. inhibition, % at 10 µM. actives 0.085% (n = 200,000). AID 1385;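 active = inhibition above 40% at the single screening dose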
Target sequence (Q06609 whole entry, looked up): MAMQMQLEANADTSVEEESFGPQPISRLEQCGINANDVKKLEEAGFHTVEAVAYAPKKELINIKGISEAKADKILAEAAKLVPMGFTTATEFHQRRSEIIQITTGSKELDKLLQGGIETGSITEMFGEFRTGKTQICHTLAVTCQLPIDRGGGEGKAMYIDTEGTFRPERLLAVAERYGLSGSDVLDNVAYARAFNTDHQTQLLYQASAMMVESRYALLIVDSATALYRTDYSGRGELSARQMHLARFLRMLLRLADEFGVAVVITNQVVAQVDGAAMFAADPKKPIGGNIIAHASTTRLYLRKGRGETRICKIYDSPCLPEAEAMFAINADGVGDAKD
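Read-out basis: percent inhibition relative to plate controls and blanks / Assay system: human Rad51 nucleoprotein filaments preassembled on unlabelled ssDNA / Timing: filaments 15 min 37 °C, then compound 30 min / Control set: per-plate controls and blanks / Technique: fluorescence dequenching at 485/520 nm / Compound: 10 µM final, single point / Also added: Fluorescein- and BHQ1-tagged 47-mer duplex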
ROMK hit retest = confirmation of human ROMK potassium channel modulators; shares compounds with ROMK mod; ROMK thallium flux, fluorescence ratio; active compounds read low; normalized thallium flux (F/F0 slope) at 10 µM; actives 54% (n = 3,000); AID 1917;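 active = Flux at 10 µM at least 3 SD below or above vehicle control mean in one or both replicates; inconclusive = no clear call, values can overlap the other calls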
Each line names hits and unclear results; the compound was inactive in the other large screens (follow-up assays come after a bar, where shown).

COc1ccc(/C=C2/C(=O)OCc3cc(OC)c(OC)cc32)cc1	ROMK mod 2.55 | ROMK hit retest inactive
Cc1cc(/C=C2/C(=O)NN(c3ccccc3)C2=O)c(C)n1-c1cccc(O)c1	none (no result: ROMK mod)
Cc1cccc(NC(=O)CCc2ccc(S(=O)(=O)NC3CCCCC3)cc2)c1	none (no result: ROMK mod)
CN1CCN(C(=O)c2ccc3c(c2)S(=O)(=O)c2ccccc2C3=O)CC1	none
CCCCN(C(=O)c1cccc2c(=O)c(C)c(-c3ccccc3)oc12)c1ccccc1	ROMK mod -3.7 | ROMK hit retest 0.0628
CCN(C(=O)CSc1nnnn1-c1cc(C)ccc1OC)C1CCS(=O)(=O)C1 (stereo not given)	none (no result: ROMK mod)
O=C(Nc1ccc(F)cc1F)c1cccn1-c1ncc(C(F)(F)F)cc1Cl	none (no result: ROMK mod, Cl transport mod)
CC(C(=O)NC1CCCc2ccccc21)N1CCN(Cc2ccc3c(c2)OCO3)CC1 (stereo not given)	ROMK mod -2.95 | ROMK hit retest 0.0584
CCN(CC)S(=O)(=O)c1ccc(C)c(NC(=O)CN2CCN(C)CC2)c1	none (no result: ROMK mod, PKD1 kinase inh)
CSc1nc(-c2ccccc2)nc(NC(=O)c2ccccc2)c1C(C)=O	none
COc1ccc2nc3c(cc2c1)c(NC(=O)c1cccs1)nn3CC(C)C	none (no result: ROMK mod, Rad51 HR inh) | ROMK hit retest inactive
COc1ccccc1C(c1nnnn1Cc1ccccc1)N1CCN(C2CCCC2)CC1 (stereo not given)	none (no result: ROMK mod, Cl transport mod)
CCC(C)N1C(=O)CCC1C(=O)O (stereo not given)	ROMK mod -8.2 | ROMK hit retest inactive
O=C(NCCCNC(=O)c1cccs1)c1cccs1	none (no result: ROMK mod, Cl transport mod)
O=C(Nc1ccc(Cl)cc1)N1CCN(c2ccccc2)CC1	none (no result: ROMK mod)
Cn1c(=O)c2c(nc(N3CCNCC3)n2Cc2ccccc2Cl)n(C)c1=O	ROMK mod 1.6 | ROMK hit retest inactive
Cc1ccc2cc(CN(CC3CCCO3)C(=S)NCc3ccco3)c(=O)[nH]c2c1C (stereo not given)	none (no result: ROMK mod) | ROMK hit retest inactive
COC(=O)C1=C(C)NC(C)=C(C(=O)OC)C1c1ccc(OC(=O)c2oc3ccccc3c2C)c(OC)c1	none (no result: Rad51 HR inh)
c1cnc2c(c1)ncc1cscc12	none
Cc1ccc(NC(=O)CN(c2ccc(Cl)cc2)S(=O)(=O)c2cc([N+](=O)[O-])ccc2Cl)c(C)c1	none
COC(=O)c1ccccc1-c1ccc(C(c2c(C)[nH][nH]c2=O)c2c(C)[nH][nH]c2=O)o1	ROMK mod -3.82 (no result: Rad51 HR inh) | ROMK hit retest inconclusive
CC1CCCCN1c1ccc(N)cc1C(N)=O (stereo not given)	none
c1cc2c(cn1)cnc1cscc12	ROMK mod 2.6 | ROMK hit retest inactive
CCOP(=O)(OCC)C(Nc1ccccc1)c1cccnc1 (stereo not given)	none (no result: PKD1 kinase inh)
Cc1cccc2sc(N(CCCN(C)C)C(=O)CCc3ccccc3)nc12	ROMK mod -2.1 | ROMK hit retest 0.064
Cc1cnc(C(=O)OCC(=O)N2c3ccccc3CC2C)cn1 (stereo not given)	none (no result: Cl transport mod)
Cc1ccc(CN2C3CCCC2CC(NC(=O)c2ccc(C)cc2)C3)cc1 (stereo not given)	ROMK mod -2.7 | ROMK hit retest 0.056
NNC(=O)c1ccc(COCC(F)(F)F)cc1	none (no result: PKD1 kinase inh)
COc1ccc(-c2cc(C(=O)Nc3cc(C)on3)no2)cc1OC	none
O=S(=O)(NCc1ccco1)c1cccc2cccnc12	ROMK mod 1.3 | ROMK hit retest inactive
Cc1ccc2c(c1)C(=O)C(=O)N2CC(=O)Nc1ccccc1NC(=O)c1ccccn1	none (no result: ROMK mod, PKD1 kinase inh)
Cc1ccccc1N1C(=O)C(Oc2ccc(Cl)cc2)C1CNCCCOC(C)C (stereo not given)	ROMK mod -3.22 | ROMK hit retest 0.0585
COc1ccc(-c2cc(C(=O)Nc3cc(C)nn3-c3ccccc3)no2)cc1OC	ROMK mod 3.7 | ROMK hit retest inactive
COCCOC(=O)/C(=C\c1cc(C(C)(C)C)c(O)c(C(C)(C)C)c1)C(C)=O	none (no result: ROMK mod, PKD1 kinase inh) | ROMK hit retest 0.061
CN(C)CC/C=C1\c2cc(F)ccc2CSc2ccccc21	ROMK mod -3.2 | ROMK hit retest 0.061
O=P(c1ccccc1)(c1ccccc1)c1nc(-c2ccccc2)oc1NCc1ccccc1	ROMK mod -1.9 | ROMK hit retest inactive
COc1ccc([N+](=O)[O-])cc1NS(=O)(=O)c1cccc(C(=O)O)c1	none (no result: ROMK mod, PKD1 kinase inh)
Cn1nnnc1SCCNCc1ccccc1OCc1ccc(F)cc1	ROMK mod -3.8 | ROMK hit retest 0.059
COc1cccc(C(c2nnnn2Cc2ccccc2)N2CCN(C3CCCC3)CC2)c1OC (stereo not given)	ROMK mod -4.77 | ROMK hit retest 0.0541
O=C(Nc1ccc(Cl)cc1)N1N=CCC1c1ccccc1 (stereo not given)	ROMK mod -3.1 (no result: PKD1 kinase inh) | ROMK hit retest 0.064
Cc1c(NS(=O)(=O)c2ccc3c(c2)Cc2ccccc2-3)c(=O)n(-c2ccccc2)n1C	none (no result: Rad51 HR inh)
COc1ccc(NC(=S)NCCCCCC(=O)C[N+](=O)[O-])cc1	ROMK mod 1.1 | ROMK hit retest inactive
Cc1ccn2c(-c3csc(NCc4ccccc4)n3)c(C)nc2c1	ROMK mod -4.68 | ROMK hit retest 0.06
CCSC1(SCC)N=C(N)C2(C#N)C(c3ccc(F)cc3)C12C#N (stereo not given)	none (no result: ROMK mod) | ROMK hit retest inconclusive
COc1ccccc1C1=NC(c2ccc(C)cc2)N=C1C (stereo not given)	ROMK mod -2.7 | ROMK hit retest inactive
O=C(Nc1cccnc1)c1cccc(S(=O)(=O)N2CCc3ccccc32)c1	none
CCOC(=O)N/N=C/c1c(F)cccc1F	none (no result: Rad51 HR inh)
O=C(NNC(=S)NC1CCCCC1)c1cccs1	none (no result: Rad51 HR inh)
Cc1ccc(Cl)cc1N1CCN(C(=O)Cc2ccc(-n3c(=O)[nH]c4ccsc4c3=O)cc2)CC1	none (no result: ROMK mod)
COc1ccc(Cn2c(O)c(/C=N/NC(=O)c3cccnc3)c3ccccc3c2=O)cc1	ROMK mod -5.5 | ROMK hit retest 0.0316
COc1ccc(C2=CC(=O)OC3(CCCCC3)O2)cc1	ROMK mod -2.4 | ROMK hit retest 0.062
Cn1c(SCC(=O)Nc2cccnc2)nnc1-c1ccccc1F	none
Cc1cc(NC(=O)/C=C/C(=O)N(CC(=O)NC2CCCC2)c2cccc3ccccc23)no1	ROMK mod -4 | ROMK hit retest 0.056
CC(C)OC(=O)C[N+](C)(C)CCN1C(=O)C2C(c3ccccc3)C=CC(c3ccccc3)C2C1=O (stereo not given)	ROMK mod -3.3 | ROMK hit retest inconclusive
CC(=O)c1sc2nsc(SCCN3CCCCC3)c2c1N	none (no result: ROMK mod, PKD1 kinase inh) | ROMK hit retest 0.053
O=[N+]([O-])c1ccc(-n2cnc3ccccc32)c([N+](=O)[O-])c1	none (no result: Rad51 HR inh)

High-throughput results as filed in PubChem BioAssay.
